Data set [1] in a line: Aqueous solubility in pH 7.4 phosphate buffer at 120 uM after 24 hrs by HPLC method. In kind it is physicochemical.
The nature of data set [2]: Aqueous solubility in pH 5.5 phosphate buffer at 120 uM after 24 hrs by HPLC method. In kind it is physicochemical. The conditions noted are these: phosphate buffer, pH 5.5.
In data set [3] the test system is Receptor-type tyrosine-protein kinase FLT3 (Homo sapiens), P36888 [UNDEFINED MUTATION]. Description: Inhibition of FLT3 ITD mutant (unknown origin) using TAMRA-Src- tide as substrate at 12.5 uM after 1 hr by fluorescence polarization assay relative to control. An outline of the steps:
(§1)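 FLT3-ITD kinase inhibition by fluorescence polarization IMAP assay; each compound tested at 12.5 and 1.25 μM; percent inhibition, average of two parallel measurements.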
(In fluorescence polarisation assays a small probe gives low polarisation when free and higher when bound to something large.)

For data set [4] the test system is unchanged. Description: Inhibition of FLT3 ITD mutant (unknown origin) using TAMRA-Src- tide as substrate at 1.25 uM after 1 hr by fluorescence polarization assay relative to control. An outline of the steps: as §1
Data set [5] can be described thus: Lipophilicity, chromatographic hydrophobicity index of the compound at pH 7.4 by HPLC method. In kind it is physicochemical. The conditions noted are these: buffer. An outline of the steps: (§2)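 RP-HPLC with buffer/acetonitrile gradient elution; CHI profile at starting pH 10.5, 7.4, 5.5 and 1.2; values given as average of the compound group.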
Data set [6] is described as follows: Lipophilicity, chromatographic hydrophobicity index of the compound at pH 5.5 by HPLC method. Particulars: buffer. In kind it is physicochemical. In short, it runs like this: as §2
Data set [7] is described as follows: Lipophilicity, chromatographic hydrophobicity index of the compound at pH 1.2 by HPLC method. In kind it is physicochemical. Particulars: buffer. An outline of the steps:
as §2

The conditions of data set [8]: buffer, pH 10.5.
The test system of data set [9] is MV4-11. The data set is described as follows: Antiproliferative activity against human MV4-11 cells after 72 hrs by Celltiter-Glo luminescent cell viability assay. In kind it is functional, cell-based. Particulars: MV4-11, 72 h. In short, it runs like this: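 MV4-11 leukaemia cells, 72 h proliferation assay, luminescence read-out; IC50 determined from concentration–response.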
(In general: In ATP-based viability assays light output follows the ATP content of the culture.)

Data set [10] can be described thus: Dissociation constant, pKa of the compound at 25 to 50 uM by UV spectroscopy. In kind it is physicochemical. In short, it runs like this:
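Carboxyl pKa by automated UV/pH titration with MeOH as co-solvent.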

Data set [11] is described as follows: Apparent partition coefficient, log P of the compound in n-octanol/aqueous mixture at pH 7.4 after 1 hr by shake flask method. In kind it is physicochemical.
Data set [12] can be described thus: n-Octanol-buffer distribution coefficient, log D of the compound at pH 7.4 after 1 hr by shake flask method. In kind it is physicochemical.
Data set [13] is described as follows: n-Octanol-buffer distribution coefficient, log D of the compound at pH 5.5 after 1 hr by shake flask method. In kind it is physicochemical.

≈ marks a conversion by molar mass, not a printed value.

Receptor-type tyrosine-protein kinase FLT3 (Homo sapiens), P36888 [UNDEFINED MUTATION], sequence (P36888 whole entry, looked up, change not shown): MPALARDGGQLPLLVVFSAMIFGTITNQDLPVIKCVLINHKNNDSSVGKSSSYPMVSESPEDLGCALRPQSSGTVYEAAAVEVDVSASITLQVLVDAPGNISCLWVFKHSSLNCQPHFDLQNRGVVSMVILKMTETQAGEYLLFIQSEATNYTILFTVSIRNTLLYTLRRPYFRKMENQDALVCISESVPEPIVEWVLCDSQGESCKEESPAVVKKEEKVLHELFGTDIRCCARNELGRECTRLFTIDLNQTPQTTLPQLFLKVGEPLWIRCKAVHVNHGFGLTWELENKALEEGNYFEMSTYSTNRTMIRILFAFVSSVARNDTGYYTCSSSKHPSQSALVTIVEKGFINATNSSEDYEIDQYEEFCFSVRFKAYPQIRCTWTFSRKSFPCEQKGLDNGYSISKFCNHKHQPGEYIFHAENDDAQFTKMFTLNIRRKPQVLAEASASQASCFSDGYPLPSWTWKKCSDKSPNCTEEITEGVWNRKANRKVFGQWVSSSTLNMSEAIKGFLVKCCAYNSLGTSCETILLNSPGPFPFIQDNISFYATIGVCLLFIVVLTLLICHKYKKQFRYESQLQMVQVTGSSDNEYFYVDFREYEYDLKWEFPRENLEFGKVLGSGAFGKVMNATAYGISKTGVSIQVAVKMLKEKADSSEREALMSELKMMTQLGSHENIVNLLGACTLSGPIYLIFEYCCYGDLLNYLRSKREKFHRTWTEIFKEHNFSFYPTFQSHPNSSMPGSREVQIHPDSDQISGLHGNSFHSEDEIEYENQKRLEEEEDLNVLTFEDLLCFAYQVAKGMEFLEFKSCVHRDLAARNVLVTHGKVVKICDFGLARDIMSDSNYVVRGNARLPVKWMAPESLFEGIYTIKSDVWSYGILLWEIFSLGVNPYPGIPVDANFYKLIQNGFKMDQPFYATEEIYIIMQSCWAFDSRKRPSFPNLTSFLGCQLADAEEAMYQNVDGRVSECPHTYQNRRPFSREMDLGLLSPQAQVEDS

As usually defined, the solubility is how much of the substance goes into solution per volume. A lower solubility goes with little dissolved substance. The inhibition is the drop in the measured response relative to a control, in per cent. A low value points to a response near the control. As to `Cc1[nH]c(/C=C2\C(=O)Nc3ccc(C(=O)O)cc32)c(C)c1C(=O)N[C@@H](Cc1ccccc1)C(=O)O`, the solubility at 24 h, 120 µM in data set [1] was at least 120 µM; in [2], 110 µM (≈ 52.1 µg/mL). The inhibition in data set [3] is above 100%; in [4] it was 100%. Besides, the CHI is on record as 29 in data set [5], 35 in [6], 61 in data set [7] and 24 in data set [8].

In the case of `COC(=O)CC[C@H](NC(=O)c1ccc2c(c1)/C(=C/c1[nH]c(C)c(C(=O)N[C@@H](CCC(=O)OC)C(=O)OC)c1C)C(=O)N2)C(=O)OC`, the solubility at 24 h, 120 µM in data set [1] and in data set [2] was below 5 µM in each case. Moreover, the inhibition turned out to be 80.5% in [3] and 41.9% in data set [4]. Besides, the CHI in data set [5], in data set [6], in data set [7] and in data set [8] was 65 each time.

A word on the IC50: it is the concentration at which inhibition is half-maximal. Lower therefore signals higher potency. Regarding `COC(=O)CC[C@H](NC(=O)c1c(C)[nH]c(/C=C2\C(=O)Nc3ccc(C(=O)N[C@@H](Cc4ccccc4)C(=O)OC)cc32)c1C)C(=O)OC`, the solubility at 24 h, 120 µM in data set [1] and in [2] was below 1 µM each time. Further, the inhibition in data set [3] was 91%; in data set [4], 57.3%. The same compound gave an IC50 in data set [9] of 11.9 µM. The CHI in [5] is listed as 78; in data set [6], 79; in data set [7], 78; in data set [8] it was 77.

Consider `COC(=O)[C@H](Cc1ccccc1)NC(=O)c1ccc2c(c1)/C(=C/c1[nH]c(C)c(C(=O)O)c1C)C(=O)N2`, for which the solubility at 24 h, 120 µM in data set [1] is 20 µM (≈ 9.75 µg/mL); in data set [2], below 1 µM. In addition, the inhibition amounted to 71.6% in data set [3] and 69% in [4]. The compound further displayed an IC50 in [9] of 3.7 µM. For the same compound, the CHI in data set [5] worked out at 56; in [6] it was 68; in [7], 73; in [8] it was 47.

For the compound `COC(=O)CC[C@H](NC(=O)c1ccc2c(c1)/C(=C/c1[nH]c(C)c(C(=O)N[C@@H](Cc3ccccc3)C(=O)OC)c1C)C(=O)N2)C(=O)OC`, the solubility at 24 h, 120 µM in data set [1] and in [2] was below 1 µM each time. Moreover, the inhibition in [3] was found to be 79.4%; in data set [4], 19.9%. The compound also registered an IC50 in data set [9] of 17.7 µM. For the same compound, the CHI in data set [5], in data set [6], in data set [7] and in [8] was 79 in each case.

Regarding `CCOC(=O)c1c(C)[nH]c(/C=C2\C(=O)Nc3ccc(C(=O)N[C@@H](CCC(=O)OC)C(=O)OC)cc32)c1C`, the solubility at 24 h, 120 µM in [1] and in data set [2] was below 1 µM throughout. Moreover, the results for the inhibition in data set [3] and in [4] were 76.7% and 30.2%, respectively. Also, the CHI in [5], in data set [6], in data set [7] and in [8] was 84 throughout.

For `COC(=O)[C@H](Cc1ccccc1)NC(=O)c1ccc2c(c1)/C(=C/c1[nH]c(C)c(C(=O)N[C@@H](Cc3ccccc3)C(=O)OC)c1C)C(=O)N2`, the solubility at 24 h, 120 µM in [1] and in [2] was below 1 µM each time. Further, the values for the inhibition in [3] and in data set [4] were 92.3% and 28.9%, respectively. For the same compound, the IC50 in [9] turned out to be 10.9 µM. Moreover, the CHI was 90 in data set [5], 91 in [6], 92 in data set [7] and 91 in data set [8].

`COC(=O)CC[C@H](NC(=O)c1c(C)[nH]c(/C=C2\C(=O)Nc3ccc(C(=O)O)cc32)c1C)C(=O)OC`: the solubility at 24 h, 120 µM was at least 120 µM in data set [1] and 30 µM (≈ 14.5 µg/mL) in [2]. Besides, the inhibition in data set [3] was above 100%; in data set [4], 97.4%. For the same compound, the CHI is 38 in data set [5], 45 in data set [6], 58 in data set [7] and 35 in [8].

Consider `COC(=O)CC[C@H](NC(=O)c1ccc2c(c1)/C(=C/c1[nH]c(C)c(C(=O)O)c1C)C(=O)N2)C(=O)OC`, for which the solubility at 24 h, 120 µM was 100 µM (≈ 48.3 µg/mL) in [1] and below 5 µM in data set [2]. In addition, the inhibition in [3] came to 28.8%; in data set [4], 58.7%. The CHI came to 42 in data set [5], 54 in [6], 59 in [7] and 34 in [8].

Turning to `CCOC(=O)c1c(C)[nH]c(/C=C2\C(=O)Nc3ccc(C(=O)N[C@@H](Cc4ccccc4)C(=O)O)cc32)c1C`, the solubility at 24 h, 120 µM in data set [1] was 20 µM (≈ 10 µg/mL); in [2] it was below 5 µM. Also, the inhibition in data set [3] is above 100%; in [4], 90.9%. Moreover, the CHI in [5] came out at 60; in data set [6] it was 61; in data set [7] it was 86; in data set [8], 58.

Regarding `COC(=O)CC[C@H](NC(=O)c1c(C)[nH]c(/C=C2\C(=O)Nc3ccc(C(=O)N[C@@H](Cc4ccccc4)C(=O)O)cc32)c1C)C(=O)OC`, the solubility at 24 h, 120 µM was at least 120 µM in data set [1] and 60 µM (≈ 37.8 µg/mL) in [2]. Besides, the inhibition in [3] was above 100%; in data set [4], 98.7%. Also, the CHI in data set [5] stood at 50; in data set [6] it was 50; in data set [7], 68; in data set [8], 47.

As for `COC(=O)c1ccc2c(c1)/C(=C/c1[nH]c(C)c(C(=O)N[C@@H](Cc3ccccc3)C(=O)OC)c1C)C(=O)N2`, the figures for the solubility at 24 h, 120 µM in data set [1] and in [2] were below 5 µM and below 1 µM, respectively. The inhibition was determined as 79.3% in [3] and 45.7% in data set [4]. The compound also had an IC50 in [9] of 0.5 µM. In addition, the CHI in [5] came to 88; in data set [6], 89; in data set [7] it was 89; in [8], 89.

As for `Cc1[nH]c(/C=C2\C(=O)Nc3ccc(C(=O)N[C@@H](Cc4ccccc4)C(=O)O)cc32)c(C)c1C(=O)N[C@@H](Cc1ccccc1)C(=O)O`, the solubility at 24 h, 120 µM was at least 120 µM in [1] and 110 µM (≈ 68.3 µg/mL) in data set [2]. Moreover, the results for the inhibition in data set [3] and in [4] were above 100% and 98.7%, respectively. In addition, the CHI in data set [5] was determined as 39; in data set [6] it was 40; in data set [7], 70; in data set [8], 36.

The term pKa denotes the pH at which an ionisable group is half protonated. Lower therefore signals a stronger acid or weaker base. In the case of `COC(=O)CC[C@@H](NC(=O)c1ccc2c(c1)/C(=C/c1[nH]c(C)c(C(=O)O)c1C)C(=O)N2)C(=O)OC`, the inhibition in data set [3] came to 12.1%; in data set [4], 80.6%. Besides, the pKa at up to 50 µM in data set [10] was determined as 5.47.

For `COC(=O)CC[C@H](NC(=O)c1c(C)[nH]c(/C=C2\C(=O)Nc3ccc(C(=O)OC)cc32)c1C)C(=O)OC`, the solubility at 24 h, 120 µM in [1] and in [2] was below 5 µM in each case. Further, the inhibition in data set [3] was 92.2%; in [4], 87%. For the same compound, in [9], the IC50 worked out at 0.08 µM. In addition, the CHI in data set [5], in data set [6], in data set [7] and in data set [8] was 73 each time.

Take `Cc1[nH]c(/C=C2\C(=O)Nc3ccc(C(=O)N[C@@H](Cc4ccccc4)C(=O)O)cc32)c(C)c1C(=O)O`: the solubility at 24 h, 120 µM in data set [1] was at least 120 µM; in data set [2], below 5 µM. For the same compound, the inhibition in [3] is above 100%; in [4], 97.4%. The CHI was determined as 32 in [5], 41 in [6], 63 in [7] and 24 in data set [8].

In the case of `CCOC(=O)c1c(C)[nH]c(/C=C2\C(=O)Nc3ccc(C(=O)N[C@@H](Cc4ccccc4)C(=O)OC)cc32)c1C`, the solubility at 24 h, 120 µM in [1] and in [2] was below 1 µM each time. The inhibition in data set [3] came out at 74.2%; in [4] it was 25%. Inhibition in data set [9] was half-maximal at 10.6 µM (IC50). In addition, the CHI in [5] is given as 98; in data set [6] it was 98; in data set [7], 99; in [8], 100.

`COC(=O)[C@H](Cc1ccccc1)NC(=O)c1ccc2c(c1)/C(=C/c1[nH]c(C)c(C(=O)N[C@@H](Cc3ccccc3)C(=O)O)c1C)C(=O)N2`: the figures for the solubility at 24 h, 120 µM in data set [1] and in data set [2] were 70 µM (≈ 44.4 µg/mL) and 30 µM (≈ 19 µg/mL), respectively. Also, the inhibition in [3] is above 100%; in data set [4] it was 58.6%. The compound also gave an IC50 in data set [9] of 24.3 µM. The CHI in data set [5] came out at 59; in data set [6], 60; in [7], 80; in [8], 57.

What is called logD is the decadic logarithm of the distribution of all forms, ionised or not, between an organic phase and buffer at a given pH. Consider `COC(=O)CC[C@@H](NC(=O)c1ccc2c(c1)/C(=C/c1[nH]c(C)c(C(=O)N[C@H](CCC(=O)OC)C(=O)OC)c1C)C(=O)N2)C(=O)OC`, for which the inhibition in data set [3] was 75.4%; in [4], 62.5%. The logD at 1 h in [11], in data set [12] and in data set [13] was 3.36 each time.
